# Results of several laboratories.
# Compare with care: the assays were run in different laboratories.
# Observed: cell growth or viability
SMILES,cell line,assay,conditions,quantity,value
Cc1cc(N(CCOS(C)(=O)=O)CCOS(C)(=O)=O)ccc1C=O,SN12K1,,,IC50,0.79 µg/mL
CC[C@H](C)[C@H](N)C(=O)O[C@]1(CC)C(=O)OCc2c1cc1n(c2=O)Cc2cc3cc4c(cc3nc2-1)OCO4,HCT-116,MTT,,IC50,64 nM
CCCc1cc(=O)n2nc(NCc3c(F)cc(Cl)cc3F)c(C#N)c2[nH]1,U-87 MG,ATP luminescence,72 h,IC50,> 50000 nM
Cc1ccc2c(CNCC3(N4CCCC4)COC3)c[nH]c2c1,U-87 MG,,"30 µM, 48 h",viability,27.6%
O=c1c2ccccc2nc(S)n1-c1ccccc1,HCT-116,LDH,"200 µg/mL, 24 h",viability,73.5%
CC[C@@]1(OC(=O)C(C)c2cccc(C(=O)c3ccccc3)c2)C(=O)OCc2c1cc1n(c2=O)Cc2cc3cc4c(cc3nc2-1)OCO4 (some centres unmarked),HCT-116,MTT,,IC50,302 nM
Cc1c(Cc2cccc(N(C)S(=O)(=O)CCCNCCCC(=O)N3CCN(c4ccc(Nc5c(C(N)=O)cnc6ccc(-c7cnc8ccccc8c7)cc56)cc4C(F)(F)F)CC3)c2)c(=O)oc2cc(OC(=O)N(C)C)ccc12,HCT-116,CCK-8,,GI50,5470 nM
CC[C@@]1(OC(=O)C(C)c2ccc(CC(C)C)cc2)C(=O)OCc2c1cc1n(c2=O)Cc2cc3cc4c(cc3nc2-1)OCO4 (some centres unmarked),HCT-116,MTT,,IC50,> 5000 nM
COc1cc2c(c3c1C(=O)C[C@@H](c1ccccc1)O3)[C@H]1[C@@H](O2)OC(C)(C)[C@@H]1OC(C)=O,Raji,MTS,72 h,IC50,> 10000 nM
CC(C)C[C@@H]1NC(=O)[C@H](Cc2ccccc2)NC(=O)[C@H](CCCCN)NC(=O)[C@H](CC(C)C)NC(=O)[C@H](C(C)C)NC1=O,HCT-116,thymidine uptake,"10 µM, 72 h",inhibition,0%
COc1cccc2c1C(=O)c1c(O)c3c(c(O)c1C2=O)C[C@@](O)(C(=O)CO)C[C@@H]3O[C@H]1C[C@H](N)[C@H](O)[C@H](C)O1,SK-OV-3,,48 h,IC50,1.2 µg/mL
Cc1cc(N(CCO)CCO)ccc1C=O,SN12K1,,,IC50,> 10 µg/mL
CC1=C(O)C(=O)C=C2C1=CC=C1[C@@]2(C)CC[C@@]2(C)[C@@H]3C[C@](C)(C(=O)OCCCn4cc(C=O)c5ccccc54)CC[C@]3(C)CC[C@]12C,AGS,MTT,48 h,IC50,320 nM
CC[C@@]1(OC(=O)[C@@H]2CCCN2)C(=O)OCc2c1cc1n(c2=O)Cc2cc3cc4c(cc3nc2-1)OCO4,HCT-116,MTT,,IC50,125 nM
